Article PMC9291822 (British Journal of Clinical Pharmacology, 2021)
Like-named read-outs stand apart in the source and are kept apart here.

Columns and labels:
[1] = format: in vivo, human; conditions: for AUCinf of metabolite, GM / AUCinf of metabolite, mean (SD) / AUClast of metabolite, GM / AUClast of metabolite, mean (SD) / Cmax of metabolite, GM / Cmax of metabolite, mean (SD) / Metabolite ratio of AUCinf, GM / Metabolite ratio of AUCinf, mean (SD) / Metabolite ratio of AUClast, GM / Metabolite ratio of AUClast, mean (SD) / Tmax of metabolite, median (range) / t½ of metabolite, GM / t½ of metabolite, mean (SD): after capmatinib single oral dose 200 mg
Outline: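 Adults aged 18–75 with hepatic impairment (Child–Pugh A/B/C, also reclassified by NCI Organ Dysfunction Working Group criteria) or normal function, matched on age, weight and sex. Overnight fast (≥10 h), single oral 200 mg (2 × 100 mg tablets), fasting ≥4 h post-dose. Plasma sampled predose to 72 h; parent and metabolite measured by validated LC-MS/MS (LLOQ ~1.00 ng/mL). Noncompartmental analysis; GM ratios vs normal with 90% CIs.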

[2] = multiple dosing of capmatinib; cited from earlier work
[3] = mild (n = 6), listed as M16 (CMN288)
[4] = moderate (n = 8), listed as M16 (CMN288)
[5] = normal (n = 9), listed as M16 (CMN288)
[6] = severe (n = 6), listed as M16 (CMN288)

- AUCinf of metabolite, GM ([1]; mild (n = 6)): 2190 ng·h/mL
- AUCinf of metabolite, mean (SD) ([1]; mild (n = 6)): 2300 (691) ng × h/mL
- AUClast of metabolite, GM ([1]; mild (n = 6)): 2150 ng·h/mL
- AUClast of metabolite, mean (SD) ([1]; mild (n = 6)): 2250 (677) ng × h/mL
- Cmax of metabolite, GM ([1]; mild (n = 6)): 423 ng/mL
- Cmax of metabolite, mean (SD) ([1]; mild (n = 6)): 492 (272) ng/mL
- Metabolite ratio of AUCinf, GM ([1]; mild (n = 6)): 0.440 (23.8) fold
- Metabolite ratio of AUCinf, mean (SD) ([1]; mild (n = 6)): 0.450 (0.0988) fold
- Metabolite ratio of AUClast, GM ([1]; mild (n = 6)): 0.437 (24.1) fold
- Metabolite ratio of AUClast, mean (SD) ([1]; mild (n = 6)): 0.447 (0.100) fold
- Tmax of metabolite, median (range) ([1]; mild (n = 6)): 1.00 (1.00–2.00) h
- t½ of metabolite, GM ([1]; mild (n = 6)): 6.84 h
- t½ of metabolite, mean (SD) ([1]; mild (n = 6)): 7.86 (5.49) h
- Metabolite ratio of AUCinf, GM [1, 3]: 0.440 fold
- Metabolite ratio of AUClast, GM [1, 3]: 0.437 fold
- AUCinf of metabolite, GM ([1]; moderate (n = 8)): 3400 ng·h/mL
- AUCinf of metabolite, mean (SD) ([1]; moderate (n = 8)): 3850 (2490) ng × h/mL
- AUClast of metabolite, GM ([1]; moderate (n = 8)): 3370 ng·h/mL
- AUClast of metabolite, mean (SD) ([1]; moderate (n = 8)): 3830 (2490) ng × h/mL
- Cmax of metabolite, GM ([1]; moderate (n = 8)): 587 ng/mL
- Cmax of metabolite, mean (SD) ([1]; moderate (n = 8)): 738 (645) ng/mL
- Metabolite ratio of AUCinf, GM ([1]; moderate (n = 8)): 0.573 (67.7) fold
- Metabolite ratio of AUCinf, mean (SD) ([1]; moderate (n = 8)): 0.680 (0.443) fold
- Metabolite ratio of AUClast, GM ([1]; moderate (n = 8)): 0.573 (68.0) fold
- Metabolite ratio of AUClast, mean (SD) ([1]; moderate (n = 8)): 0.680 (0.445) fold
- Tmax of metabolite, median (range) ([1]; moderate (n = 8)): 1.00 (1.00–3.00) h
- t½ of metabolite, GM ([1]; moderate (n = 8)): 6.42 h
- t½ of metabolite, mean (SD) ([1]; moderate (n = 8)): 7.32 (5.16) h
- Metabolite ratio of AUCinf, GM [1, 4]: 0.573 fold
- Metabolite ratio of AUClast, GM [1, 4]: 0.573 fold
- AUCinf of metabolite, GM ([1]; normal (n = 9)): 4560 ng·h/mL
- AUCinf of metabolite, mean (SD) ([1]; normal (n = 9)): 4820 (1880) ng × h/mL
- AUClast of metabolite, GM ([1]; normal (n = 9)): 4520 ng·h/mL
- AUClast of metabolite, mean (SD) ([1]; normal (n = 9)): 4780 (1880) ng × h/mL
- Cmax of metabolite, GM ([1]; normal (n = 9)): 1010 ng/mL
- Cmax of metabolite, mean (SD) ([1]; normal (n = 9)): 1050 (328) ng/mL
- Metabolite ratio of AUCinf, GM ([1]; normal (n = 9)): 0.704 (24.1) fold
- Metabolite ratio of AUCinf, mean (SD) ([1]; normal (n = 9)): 0.722 (0.181) fold
- Metabolite ratio of AUClast, GM ([1]; normal (n = 9)): 0.702 (24.0) fold
- Metabolite ratio of AUClast, mean (SD) ([1]; normal (n = 9)): 0.720 (0.180) fold
- Tmax of metabolite, median (range) ([1]; normal (n = 9)): 1.50 (1.00–2.00) h
- t½ of metabolite, GM ([1]; normal (n = 9)): 9.96 h
- t½ of metabolite, mean (SD) ([1]; normal (n = 9)): 11.4 (6.92) h
- Metabolite ratio of AUCinf, GM [1, 5]: 0.704 fold
- Metabolite ratio of AUClast, GM [1, 5]: 0.702 fold
- AUCinf of metabolite, GM ([1]; severe (n = 6)): 2130 ng·h/mL
- AUCinf of metabolite, mean (SD) ([1]; severe (n = 6)): 2350 (1200) ng × h/mL
- AUClast of metabolite, GM ([1]; severe (n = 6)): 2110 ng·h/mL
- AUClast of metabolite, mean (SD) ([1]; severe (n = 6)): 2330 (1210) ng × h/mL
- Cmax of metabolite, GM ([1]; severe (n = 6)): 262 ng/mL
- Cmax of metabolite, mean (SD) ([1]; severe (n = 6)): 287 (130) ng/mL
- Metabolite ratio of AUCinf, GM ([1]; severe (n = 6)): 0.266 (32.2) fold
- Metabolite ratio of AUCinf, mean (SD) ([1]; severe (n = 6)): 0.276 (0.0802) fold
- Metabolite ratio of AUClast, GM ([1]; severe (n = 6)): 0.264 (32.2) fold
- Metabolite ratio of AUClast, mean (SD) ([1]; severe (n = 6)): 0.274 (0.0795) fold
- Tmax of metabolite, median (range) ([1]; severe (n = 6)): 3.00 (1.50–6.00) h
- t½ of metabolite, GM ([1]; severe (n = 6)): 5.87 h
- t½ of metabolite, mean (SD) ([1]; severe (n = 6)): 5.93 (0.907) h
- Metabolite ratio of AUCinf, GM [1, 6]: 0.266 fold
- Metabolite ratio of AUClast, GM [1, 6]: 0.264 fold
- decrease in metabolite GM AUCinf vs. normal group ([1]; mild group): 52.0%
- decrease in metabolite GM AUClast vs. normal group ([1]; mild group): 52.4%
- decrease in metabolite GM Cmax vs. normal group ([1]; mild group): 58.1%
- decrease in metabolite GM t1/2 vs. normal group ([1]; mild group): 31.3%
- decrease in metabolite GM AUCinf vs. normal group ([1]; moderate group): 25.4%
- decrease in metabolite GM AUClast vs. normal group ([1]; moderate group): 25.4%
- decrease in metabolite GM Cmax vs. normal group ([1]; moderate group): 41.9%
- decrease in metabolite GM t1/2 vs. normal group ([1]; moderate group): 35.5%
- decrease in metabolite GM AUCinf vs. normal group ([1]; severe group): 53.3%
- decrease in metabolite GM AUClast vs. normal group ([1]; severe group): 53.3%
- decrease in metabolite GM Cmax vs. normal group ([1]; severe group): 74.1%
- decrease in metabolite GM t1/2 vs. normal group ([1]; severe group): 41.1%
- decrease in metabolite GM AUCinf and AUClast vs. normal hepatic function ([1]; the 3 hepatic impairment groups): 25–53%
SMILES: CNC(=O)c1ccc(-c2nn3c(Cc4ccc5ncccc5c4)cnc3[nH]c2=O)cc1F [CMN288]
- accumulation of metabolite after multiple dosing [2]: does not accumulate
